# Data published in ChEMBL document CHEMBL1629555, “Antimalarial activity of phenylthiazolyl-bearing hydroxamate-based histone deacetylase inhibitors” (Antimicrob Agents Chemother, 2008).
# pIC50: −log10 of the molar value. Calls of active or inactive are those of the source. No cut-off for these calls is given here.
# How the values were obtained:
# Plasmodium berghei [1] = assay: Antimalarial activity against Plasmodium berghei infected in mouse assessed as parasitemia level at 160 mg/kg/day for 3 days measured on day 3 in presence of 2 […] chloroquine (reference value: 0.46%); type: functional
# Summary of the method: (§1)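 Mice were infected ip with 10^6 P. berghei-parasitized erythrocytes. The compound was given orally once daily on days 3, 4 and 5 post-infection in hydroxyethylcellulose-Tween 20 vehicle, alone or together with chloroquine, with 5 mice per dose group. Parasitemia (%) was read on days 3 and 6, and cures were counted as animals cured out of 5.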
# Plasmodium falciparum [2] = assay: Antimalarial activity against Plasmodium falciparum at 1 nM assessed as parasite growth after 3.5 hrs; type: functional
# Summary of the method: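 Infected erythrocytes were exposed to compound for 3.5 h, washed, and returned to culture. Parasite growth was compared with matched controls after 48 h.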
# Plasmodium falciparum [3] = assay: Antimalarial activity against drug-resistant Plasmodium falciparum TM91C235; type: functional, organism-based
# [4] = AUC in ICR mouse at 50 mg/kg/day, po by LC/MS analysis; type: ADME, organism-based; design: route oral; settings: plasma
# Summary of the method: (§2)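 Male ICR mice, 8 weeks old, got one 50 mg/kg dose either orally or subcutaneously, with three groups of six mice per route. One mouse per group was killed at 15, 30 and 60 min and at 3, 6 and 24 h. Plasma was deproteinized with 2 volumes of acetonitrile and analysed by LC-MS/MS on a C18 column against 0–500 ng/ml standards, with parent and acid metabolite measured in the same sample. Each six-mouse group was treated as one "animal" and fitted to a two-compartment model. AUC was taken by the linear trapezoidal rule extrapolated to infinity, and Cmax and Tmax were read per "animal".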
# Plasmodium berghei [5] = assay: Antimalarial activity against Plasmodium berghei infected in mouse assessed as effect on cure rate at 0.32 mg/kg/day for 3 days; type: functional, organism-based
# Plasmodium falciparum [6] = assay: Antimicrobial activity against Plasmodium falciparum D6 infected in Aotus lemurinus lemurinus monkey at […] in presence of 4 mg/kg chloroquine; type: functional
# Plasmodium berghei [7] = assay: Antimalarial activity against Plasmodium berghei infected in mouse assessed as parasitemia level at 160 mg/kg/day for 3 days measured on day 3 (reference value: 0.46%); type: functional; summary of the method: as §1
# Plasmodium berghei [8] = assay: Antimalarial activity against Plasmodium berghei infected in mouse assessed as parasitemia level at single dose of 80 mg/kg/day, po for 3 days measured on day 6 relative to control; type: functional
# Summary of the method: (§3)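 Mice infected intraperitoneally with 10^6 P. berghei-parasitized erythrocytes. Drug given orally once daily on days 3, 4 and 5 post-infection in hydroxyethylcellulose-Tween 20 vehicle, 5 mice per dose group. Parasitemia measured on day 6 and expressed as a fraction of untreated control parasitemia.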
# Mus musculus [9] = assay: Toxicity in Plasmodium berghei-infected mouse assessed as mortality at split dose of 130 mg/kg/day, po for 7 days; type: organism-based; design: route oral; settings: in vivo, 168 h
# Plasmodium falciparum [10] = assay: Antimicrobial activity against Plasmodium falciparum D6 infected in Aotus lemurinus lemurinus monkey at […] in presence of artemisinin; type: functional
# Plasmodium falciparum [11] = assay: Antimicrobial activity against Plasmodium falciparum W2 at […] in presence of artemisinin; type: functional
# Summary of the method: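 In vitro fixed-ratio isobologram using a SYBR green I fluorescence assay. […] IC50s were standardized and FIC50 and ΣFIC50 calculated by the Berenbaum method. Reported as the average ΣFIC across dilutions or the average maximum ΣFIC, from at least 2 experiments.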
# Plasmodium berghei [12] = assay: Antimalarial activity against Plasmodium berghei infected in mouse assessed as parasitemia level at single dose of 40 mg/kg/day, po for 3 days measured on day 6 relative to control; type: functional; summary of the method: as §3
# Plasmodium falciparum [13] = assay: Antimalarial activity against Plasmodium falciparum infected in mouse RAW264.7 cells; type: functional, organism-based
# [14] = biological target: T1, Histone deacetylase (Plasmodium falciparum 3D7) (UniProt Q7K6A1); assay: Inhibition of Plasmodium falciparum 3D7 histone deacetylase infected in human erythrocytes assessed as alteration of histone H3 acetylation after 3.5 hrs by SDS-PAGE; type: cell-based
# T1 sequence (whole entry): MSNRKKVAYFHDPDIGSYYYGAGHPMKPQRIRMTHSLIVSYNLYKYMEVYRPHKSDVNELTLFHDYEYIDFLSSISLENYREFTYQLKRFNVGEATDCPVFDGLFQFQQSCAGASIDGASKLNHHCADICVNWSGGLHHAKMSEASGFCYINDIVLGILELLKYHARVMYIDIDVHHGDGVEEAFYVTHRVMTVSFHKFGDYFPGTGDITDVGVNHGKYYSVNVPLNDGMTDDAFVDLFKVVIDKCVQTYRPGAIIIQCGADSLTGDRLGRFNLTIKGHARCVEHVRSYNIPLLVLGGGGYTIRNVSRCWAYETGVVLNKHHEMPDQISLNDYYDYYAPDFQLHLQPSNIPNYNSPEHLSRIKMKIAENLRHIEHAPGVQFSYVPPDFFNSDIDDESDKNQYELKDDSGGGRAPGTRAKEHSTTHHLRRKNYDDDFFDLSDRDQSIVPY
# Summary of the method: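 About 3 × 10^9 erythrocytes infected with late-trophozoite P. falciparum 3D7 were exposed to compound or to DMSO vehicle for 3.5 h at 37°C, and an untreated sample was taken at the start. Histones were extracted, about 6 × 10^8 parasites were loaded per lane on SDS–15% PAGE, and loading was checked by silver stain. Western blots were probed with anti-tetraacetyl-H4 and anti-diacetyl-H3 antisera and detected by ECL.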
# Plasmodium berghei [15] = assay: Antimalarial activity against Plasmodium berghei infected in mouse assessed as effect on cure rate at 32 mg/kg/day for 3 days; type: functional, organism-based; summary of the method: as §1
# [16] = Cmax in ICR mouse at 50 mg/kg/day, sc by LC/MS analysis; type: ADME, organism-based; design: dose 50 mg/kg/day, route subcutaneous; settings: in vivo; summary of the method: as §2
# Plasmodium berghei [17] = assay: Antimalarial activity against Plasmodium berghei infected in mouse assessed as effect on cure rate at 12.8 mg/kg/day for 3 days measured on day 6 in presence of 16 mg/kg/day chloroquine; type: functional, organism-based; summary of the method: as §1
# Mus musculus [18] = assay: Toxicity in Plasmodium berghei-infected mouse assessed as mortality at split dose of 80 mg/kg/day, po for 3 days; type: organism-based; design: route oral; settings: in vivo, 72 h
# Plasmodium berghei [19] = assay: Antimalarial activity against Plasmodium berghei infected in mouse assessed as effect on cure rate at 320 mg/kg/day for 3 days; type: functional, organism-based; summary of the method: as §1
# Plasmodium berghei [20] = assay: Antimalarial activity against Plasmodium berghei infected in mouse assessed as effect on cure rate at 130 mg/kg/day, po for 7 days; type: functional, organism-based
# Summary of the method: (§4)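 Mice were infected ip with 10^6 P. berghei-parasitized erythrocytes. The compound was given in hydroxyethylcellulose-Tween 20 vehicle, 5 mice per group, starting on day 3 post-infection. Regimens were once-daily or split daily oral doses over 3 days, subcutaneous dosing, or dosing over 7 days. Read-outs were posttreatment parasitemia on day 6 as a fraction of controls and the number of mice cured.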
# Plasmodium berghei [21] = assay: Antimalarial activity against Plasmodium berghei infected in mouse assessed as parasitemia level at single dose of 20 mg/kg/day, po for 3 days measured on day 6 relative to control; type: functional; summary of the method: as §3
# Mus musculus [22] = assay: Toxicity in Plasmodium berghei-infected mouse assessed as mortality at split dose of 40 mg/kg/day, po for 3 days; type: organism-based; design: route oral; settings: in vivo, 72 h
# Plasmodium berghei [23] = assay: Antimalarial activity against Plasmodium berghei infected in mouse assessed as parasitemia level at 0.32 mg/kg/day for 3 days measured on day 3 (reference value: 0.46%); type: functional
# Plasmodium berghei [24] = assay: Antimalarial activity against Plasmodium berghei infected in mouse assessed as effect on curate rate at split dose of 40 mg/kg/day, po for 3 days; type: functional, organism-based; summary of the method: as §4
# Plasmodium berghei [25] = assay: Antimalarial activity against Plasmodium berghei infected in mouse assessed as parasitemia level at 32 mg/kg/day for 3 days measured on day 6 in presence of 3.6 mg/kg/day chloroquine (reference value: 37%); type: functional; summary of the method: as §1
smiles,measurement,setting,value
Nc1cccc(-c2csc(NC(=O)CCCCCCC(=O)NO)n2)c1,Activity,Plasmodium berghei [1],0.5%
same,Activity,Plasmodium falciparum [2],<=40%
same,pIC50,Plasmodium falciparum [3],8.82
same,AUC,[4],3690 ng·h/mL
same,Activity,Plasmodium berghei [5],inactive
same,fractional inhibitory concentration index (FICI),Plasmodium falciparum [6],2.2
same,Activity,Plasmodium berghei [7],0.64%
same,fold change (FC),Plasmodium berghei [8],0.096
same,Activity,Mus musculus [9],Non-toxic
same,fractional inhibitory concentration index (FICI),Plasmodium falciparum [10],2.1
same,fractional inhibitory concentration index (FICI),Plasmodium falciparum [11],2.1
same,fold change (FC),Plasmodium berghei [12],0.12
same,pIC50,Plasmodium falciparum [13],9.23
same,inhibition,[14],Dose-dependent effect
same,Activity,Plasmodium berghei [15],inactive
same,Cmax,[16],403 ng/mL
same,Activity,Plasmodium berghei [17],inactive
same,Activity,Mus musculus [18],Non-toxic
same,Activity,Plasmodium berghei [19],inactive
same,Activity,Plasmodium berghei [20],inactive
same,fold change (FC),Plasmodium berghei [21],0.57
same,Activity,Mus musculus [22],Non-toxic
same,Activity,Plasmodium berghei [23],0.62%
same,Activity,Plasmodium berghei [24],inactive
same,Activity,Plasmodium berghei [25],0.08%
